Results reported in ChEMBL document CHEMBL1136987, “Synthesis and evaluation of sphingosine analogues as inhibitors of sphingosine kinases” (J Med Chem, 2009).
Activity calls are given as the source filed them. No cut-off for these calls is given here.

What was measured:
U-937 [1] = test: Inhibition of basal sphingosine-1-phosphate levels in human U937 cells at 5 uM after 2 hrs by ELISA; format: functional, cell-based
In short: (§1)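 Human monocytic U937 cells, stimulated or not with TNFα, were incubated with or without inhibitor at 5 µM for 2 h. Cellular S1P was quantified by competitive S1P ELISA (sensitivity 30 nM).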

Sphingosine kinase 1 [2] = biological target: T1, Sphingosine kinase 1 (Homo sapiens, UniProt Q9NYA1); test: Effect on EGFP-fused human SPHK1 activity expressed in CHO cells at 10 uM relative to basal level; format: cell-based
In short: (§2)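 Enzyme source: lysates (40 µg protein) of CHO cells transiently transfected (Lipofectamine 2000) with human SPHK1 (EGFP fusion) or SPHK2 plasmid. Compound at 10 µM in sphingosine kinase buffer with sphingosine-BSA complex (1 mM stock) and cold plus γ-[32P]ATP; 30 min at 37 °C. Lipids extracted with acidified chloroform/methanol, run on TLC, phosphorimaged; triplicate lanes per tube.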

Sphingosine kinase 1 [3] = biological target: T1, Sphingosine kinase 1; test: Inhibition of EGFP-fused human SPHK1 expressed in CHO cells; format: cell-based
In short: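 SPHK1 from transfected CHO cell lysates (40 µg per tube), sphingosine-BSA and γ-[32P]ATP, 30 min at 37 °C. Compounds tested at 0, 10, 25, 50 and 100 µM. Radiolabelled S1P measured by TLC and phosphorimaging. IC50 obtained from triplicate experiments and reported as mean ± SD.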

[4] = biological target: T2, Sphingosine kinase 2 (Homo sapiens) (UniProt Q9NRA0); test: Inhibition of human SPHK2 expressed in human U937 cells assessed as inhibition of endogenous sphingosine-1-phosphate levels at 5 uM after 2 hrs by ELISA; format: cell-based; settings: U-937
T2 sequence (whole entry): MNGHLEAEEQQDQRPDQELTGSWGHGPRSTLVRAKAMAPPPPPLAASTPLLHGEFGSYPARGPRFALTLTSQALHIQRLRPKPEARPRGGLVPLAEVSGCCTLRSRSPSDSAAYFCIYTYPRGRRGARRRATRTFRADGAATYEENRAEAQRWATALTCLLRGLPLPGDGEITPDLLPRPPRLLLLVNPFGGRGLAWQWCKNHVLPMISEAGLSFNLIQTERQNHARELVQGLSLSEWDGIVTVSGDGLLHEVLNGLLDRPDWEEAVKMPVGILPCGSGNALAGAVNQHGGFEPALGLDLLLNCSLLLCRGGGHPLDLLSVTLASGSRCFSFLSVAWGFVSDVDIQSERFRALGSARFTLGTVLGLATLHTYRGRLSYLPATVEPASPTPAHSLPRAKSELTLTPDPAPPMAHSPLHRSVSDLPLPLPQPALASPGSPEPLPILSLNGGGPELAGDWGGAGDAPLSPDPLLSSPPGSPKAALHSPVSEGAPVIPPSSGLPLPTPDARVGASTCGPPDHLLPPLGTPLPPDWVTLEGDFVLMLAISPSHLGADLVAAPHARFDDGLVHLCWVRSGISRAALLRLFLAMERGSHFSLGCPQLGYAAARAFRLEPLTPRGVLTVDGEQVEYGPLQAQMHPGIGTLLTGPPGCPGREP
In short: (§3)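 U937 cells transfected with huSPHK1 or huSPHK2 plasmid, then incubated with or without inhibitor at 5 µM for 2 h. Endogenous S1P was measured by competitive ELISA (sensitivity 30 nM).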

U-937 [5] = test: Antiproliferative activity against human U937 cells at 10 uM after 24 to 72 hrs by MTT assay; format: functional
In short: (§4)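 U937 or HL60 cells in RPMI 1640 with 10% FBS and 1% L-glutamine; 50 000 cells/well at 1 × 10^6 cells/mL. Compound at 10 µM, DMSO 0.5% of volume as vehicle control. Incubated 24, 48, 72 h at 37 °C, 5% CO2. MTT (4 mg/mL in RPMI) added for 2 h in dark, crystals dissolved in DMSO/glycine buffer, A570 read.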

Sphingosine kinase 1 [6] = biological target: T1, Sphingosine kinase 1; test: Inhibition of human SPHK1 expressed in human U937 cells assessed as inhibition of endogenous sphingosine-1-phosphate levels at 5 uM after 2 hrs by ELISA; format: cell-based; settings: U-937; in short: as §3
[7] = biological target: T2, Sphingosine kinase 2 (Homo sapiens); test: Inhibition of human cloned SPHK2 expressed in CHO cells at 10 uM; format: cell-based; in short: as §2
Sphingosine kinase 1 [8] = biological target: T1, Sphingosine kinase 1; test: Inhibition of EGFP-fused human SPHK1 expressed in CHO cells at 10 uM; format: cell-based; in short: as §2
U-937 [9] = test: Inhibition of TNF-alpha-induced sphingosine-1-phosphate levels in human U937 cells at 5 uM after 2 hrs by ELISA; format: functional, cell-based; in short: as §1
[10] = biological target: T2, Sphingosine kinase 2 (Homo sapiens); test: Effect on human cloned SPHK2 activity expressed in CHO cells at 10 uM relative to basal level; format: cell-based; in short: as §2
Sphingosine kinase 1 [11] = biological target: T1, Sphingosine kinase 1; test: Inhibition of EGFP-fused human SPHK1 expressed in CHO cells using D-erythro-sphingosine as substrate by Michaelis-Menten plot
In short: (§5)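 Kinetics of huSPHK1 or huSPHK2 from transfected CHO lysates, with D-erythro-sphingosine as substrate, in the 32P-ATP TLC assay (30 min, 37 °C). Michaelis-Menten behaviour was used to derive Km for sphingosine and Ki for the inhibitors.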

HL-60 = test: Antiproliferative activity against human HL60 cells at 10 uM after 24 to 72 hrs by MTT assay; format: functional; in short: as §4
[12] = biological target: Protein kinase C alpha type (Homo sapiens) (UniProt P17252); test: Inhibition of human PKCalpha at 100 uM by gel electrophoresis
In short: (§6)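 PepTag nonradioactive assay: purified human PKCα with C1 peptide, PKC activator and reaction buffer. Inhibitor at 10, 25, 50, 75 or 100 µM, preincubated 2 min, then 30 min at 30 °C with enzyme. Stopped at 95 °C for 10 min.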

[13] = biological target: Protein kinase C alpha type (Homo sapiens) (UniProt P17252); test: Inhibition of human PKCalpha at 50 uM by gel electrophoresis; in short: as §6
Sphingosine kinase 2 = biological target: T3, Sphingosine kinase 2 (Homo sapiens, UniProt Q9NRA0); test: Inhibition of human cloned SPHK2 expressed in CHO cells using D-erythro-sphingosine as substrate by Michaelis-Menten plot; in short: as §5
T3 sequence (Q9NRA0 whole entry): T2 sequence (whole entry)

T1 sequence (Q9NYA1 whole entry, the tested form may be a part): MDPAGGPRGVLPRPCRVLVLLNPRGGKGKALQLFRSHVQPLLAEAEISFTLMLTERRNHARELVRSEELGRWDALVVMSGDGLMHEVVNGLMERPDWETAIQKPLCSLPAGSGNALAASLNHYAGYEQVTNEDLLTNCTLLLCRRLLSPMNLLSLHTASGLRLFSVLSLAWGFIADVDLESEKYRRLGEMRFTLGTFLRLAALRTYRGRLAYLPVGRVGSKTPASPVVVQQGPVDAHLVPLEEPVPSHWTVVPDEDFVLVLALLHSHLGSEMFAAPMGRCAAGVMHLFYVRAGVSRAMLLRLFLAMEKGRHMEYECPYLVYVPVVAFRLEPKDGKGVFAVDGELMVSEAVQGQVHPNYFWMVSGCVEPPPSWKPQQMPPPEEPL

Structure (SMILES) | Activity (Sphingosine kinase 1 [2]) [%] | IC50 (Sphingosine kinase 1 [3]) [µM] | Activity [4] | Activity (Sphingosine kinase 1 [6]) | inhibition [7] | inhibition (Sphingosine kinase 1 [8]) | Activity [10] [%] | Ki (Sphingosine kinase 1 [11]) [µM] | Activity [12] | Activity [13] | Ki (Sphingosine kinase 2) [µM] | Activity (U-937 [1]) | Activity (U-937 [5]) | Activity (U-937 [9]) | Activity (HL-60) [%]
CCCCCCCCCCCCCC#CC(=O)[C@@H]1COC(C)(C)N1C(=O)OC(C)(C)C | 45.3 | 3.3 | – | Active | inactive | 54.7% | 117 | 3 | Active | – | – | – | 10% | Active | 10
CCCCCCCCCCCCC/C=C/[C@@H](O)[C@H](CO)N(C)C [DIMETHYLSPINGOSINE] | – | – | Active | – | 33% | – | 67 | – | – | Active | 12.5 | Active | – | Active | –
CCCCCCCCCCCCCC#C[C@@H](O)[C@@H]1COC(C)(C)N1C(=O)OC(C)(C)C | 112 | – | – | – | inactive | inactive | 123 | – | – | – | – | – | – | – | –
CCCCC#CC(=O)[C@@H]1COC(C)(C)N1C(=O)OC(C)(C)C | 90.9 | – | – | – | inactive | 9.08% | 115 | – | – | – | – | – | – | – | –
CCCCCCC(=O)[C@@H]1COC(C)(C)N1C(=O)OC(C)(C)C | 95.3 | – | – | – | inactive | 4.71% | 126 | – | – | – | – | – | – | – | –
CCCCCCCCC#CC(=O)[C@@H]1COC(C)(C)N1C(=O)OC(C)(C)C | 84.8 | – | – | – | 37.2% | 15.2% | 62.8 | – | – | – | – | – | – | – | –
CCCCCCCCCCCCCC#C[C@@H](O)[C@@H](N)CO | 75.6 | – | – | – | inactive | 24.4% | 152 | – | – | – | – | – | – | – | –
CCCCCCCCC#C[C@@H](O)[C@@H](N)CO | 86.3 | – | – | – | inactive | 13.7% | 116 | – | – | – | – | – | – | – | –
CCCCC#C[C@@H](O)[C@@H](N)CO | 132 | – | – | – | inactive | inactive | 109 | – | – | – | – | – | – | – | –

Continued, in another order:

Activity (Sphingosine kinase 1 [2]) [%] | IC50 (Sphingosine kinase 1 [3]) [µM] | Activity [4] | Activity (Sphingosine kinase 1 [6]) | inhibition [7] | inhibition (Sphingosine kinase 1 [8]) | Activity [10] [%] | Ki (Sphingosine kinase 1 [11]) [µM] | Activity [12] | Activity [13] | Ki (Sphingosine kinase 2) [µM] | Structure (SMILES) | Activity (U-937 [1]) | Activity (U-937 [5]) | Activity (U-937 [9]) | Activity (HL-60) [%]
43.1 | 1.2 | Active | Active | 54.1% | 56.9% | 45.9 | 1 | – | – | – | CCCCCCCCCCCCCC#CC(=O)[C@H](CO)NC(=O)OC(C)(C)C | Active | Active | inactive | –
117 | – | – | – | inactive | inactive | 111 | – | – | – | – | CCCCC#C[C@H](O)[C@H](CO)NC(=O)OC(C)(C)C | – | – | – | –
106 | – | – | – | inactive | inactive | 117 | – | – | – | – | CCCCC#CC(=O)[C@H](CO)NC(=O)OC(C)(C)C | – | – | – | –
95.8 | – | – | – | inactive | 4.2% | 89.9 | – | – | – | – | CCCCCCCCC#CC(=O)[C@H](CO)NC(=O)OC(C)(C)C | – | – | – | –
